Tests used:
SW480 [1] = assay: Antiproliferative activity against human SW480 cells assessed as growth inhibition incubated up to 4 days by MTS assay; type: functional, cell-based; settings: SW480, 96 h
Outline: (§1)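 Five human tumour cell lines were assayed by MTS. IC50 is the compound concentration that cuts optical density of treated cells by 50% relative to untreated cells. Mean of three independent determinations.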

SMMC-7721 = assay: Antiproliferative activity against human SMMC7721 cells assessed as growth inhibition incubated up to 4 days by MTS assay; type: functional, cell-based; settings: SMMC-7721, 96 h; outline: as §1
MCF7 [2] = assay: Antiproliferative activity against human MCF7 cells assessed as growth inhibition incubated up to 4 days by MTS assay; type: functional, cell-based; settings: MCF7, 96 h; outline: as §1
HL-60 = assay: Antiproliferative activity against human HL60 cells assessed as growth inhibition incubated up to 4 days by MTS assay; type: functional, cell-based; settings: HL-60, 96 h; outline: as §1
A549 = assay: Antiproliferative activity against human A549 cells assessed as growth inhibition incubated up to 4 days by MTS assay; type: functional, cell-based; settings: A549, 96 h; outline: as §1
MCF7 [3] = assay: Potency index, ratio of cisplatin IC50 to compound IC50 for antiproliferative activity against human MCF7 cells assessed as growth inhibition; type: functional
SW480 [4] = assay: Potency index, ratio of cisplatin IC50 to compound IC50 for antiproliferative activity against human SW480 cells assessed as growth inhibition; type: functional

| Compound | IC50 (SW480 [1]) [µM] | IC50 (SMMC-7721) [µM] | IC50 (MCF7 [2]) [µM] | IC50 (HL-60) [µM] | IC50 (A549) [µM] | Ratio IC50 (MCF7 [3]) | Ratio IC50 (SW480 [4]) |
| --- | --- | --- | --- | --- | --- | --- | --- |
| O=c1oc2ccccc2cc1C(c1ccccc1)n1cnc2ccccc21 (stereo not given) | > 20 | > 20 | > 20 | > 20 | > 20 |  |  |
| O=C(C[n+]1ccn(C(c2ccccc2)c2cc3ccccc3oc2=O)c1)c1ccc(Br)cc1 (stereo not given) | > 20 | > 20 | > 20 | > 20 | > 20 |  |  |
| Cc1cc2ncn(C(c3ccccc3)c3cc4ccccc4oc3=O)c2cc1C (stereo not given) | > 20 | > 20 | > 20 | > 20 | > 20 |  |  |
| COc1ccc(C(=O)C[n+]2ccn(C(c3ccccc3)c3cc4ccccc4oc3=O)c2)cc1 (stereo not given) | > 20 | > 20 | > 20 | > 20 | > 20 |  |  |
| O=C(C[n+]1ccn(C(c2ccccc2)c2cc3ccccc3oc2=O)c1)c1ccc(-c2ccccc2)cc1 (stereo not given) | > 20 | > 20 | 12.7 | 5.28 | > 20 |  |  |
| O=C(C[n+]1ccn(C(c2ccccc2)c2cc3ccccc3oc2=O)c1)c1ccc(C(F)(F)F)cc1 (stereo not given) | > 20 | > 20 | > 20 | > 20 | > 20 |  |  |
| Cc1n(C(c2ccccc2)c2cc3ccccc3oc2=O)c2ccccc2[n+]1CC(=O)c1ccc(C(F)(F)F)cc1 (stereo not given) | 9.13 | > 20 | 8.15 | 7.72 | > 20 |  |  |
| O=C(C[n+]1ccn(C(c2ccccc2)c2cc3ccccc3oc2=O)c1)c1ccccc1 (stereo not given) | > 20 | > 20 | > 20 | > 20 | > 20 |  |  |
| Cc1n(C(c2ccccc2)c2cc3ccccc3oc2=O)c2ccccc2[n+]1CC(=O)c1ccccc1 (stereo not given) | > 20 | > 20 | > 20 | > 20 | > 20 |  |  |
| Cc1n(C(c2ccccc2)c2cc3ccccc3oc2=O)c2ccccc2[n+]1CC(=O)c1ccc(Br)cc1 (stereo not given) | > 20 | > 20 | > 20 | > 20 | > 20 |  |  |
| Cc1nc2ccccc2n1C(c1ccccc1)c1cc2ccccc2oc1=O (stereo not given) | > 20 | > 20 | > 20 | > 20 | > 20 |  |  |
| O=c1oc2ccccc2cc1C(c1ccccc1)n1ccnc1 (stereo not given) | > 20 | > 20 | > 20 | > 20 | > 20 |  |  |

The next molecules have a lower IC50 (SW480 [1]) than those just listed; values first:

| IC50 (SW480 [1]) [µM] | IC50 (SMMC-7721) [µM] | IC50 (MCF7 [2]) [µM] | IC50 (HL-60) [µM] | IC50 (A549) [µM] | Compound | Ratio IC50 (MCF7 [3]) | Ratio IC50 (SW480 [4]) |
| --- | --- | --- | --- | --- | --- | --- | --- |
| 8.19 | 9.5 | 6.61 | 8.81 | 11.7 | Cc1cc2c(cc1C)[n+](CC(=O)c1ccc(C(F)(F)F)cc1)cn2C(c1ccccc1)c1cc2ccccc2oc1=O (stereo not given) |  |  |
| 8.03 | > 20 | 7.27 | 4.38 | > 20 | O=C(C[n+]1ccn(C(c2ccccc2)c2cc3ccccc3oc2=O)c1)c1ccc2ccccc2c1 (stereo not given) |  |  |
| 2.88 | 5.05 | 2.86 | 2.77 | 5.1 | Cc1n(C(c2ccccc2)c2cc3ccccc3oc2=O)c2ccccc2[n+]1CC(=O)c1ccc(-c2ccccc2)cc1 (stereo not given) |  |  |
| 6.02 | 11.4 | 2.81 | 8.34 | 15.8 | Cc1n(C(c2ccccc2)c2cc3ccccc3oc2=O)c2ccccc2[n+]1CC(=O)c1ccc2ccccc2c1 (stereo not given) |  |  |
| 1.48 | 5.72 | 1.28 | 4.13 | 9.11 | O=C(C[n+]1cn(C(c2ccccc2)c2cc3ccccc3oc2=O)c2ccccc21)c1ccc2ccccc2c1 (stereo not given) |  |  |
| 3.43 | 6.92 | 1.21 | 3.69 | 8.56 | COc1ccc(C(=O)C[n+]2c(C)n(C(c3ccccc3)c3cc4ccccc4oc3=O)c3ccccc32)cc1 (stereo not given) |  |  |
| 1.63 | 4.7 | 0.96 | 2.91 | 7.47 | O=C(C[n+]1cn(C(c2ccccc2)c2cc3ccccc3oc2=O)c2ccccc21)c1ccc(-c2ccccc2)cc1.[Br-] (stereo not given) | 10.2 | 4.9 |
| 1.65 | 8.2 | 1.24 | 5.95 | 11.9 | O=C(C[n+]1cn(C(c2ccccc2)c2cc3ccccc3oc2=O)c2ccccc21)c1ccc(Br)cc1 (stereo not given) |  |  |
| 1.24 | 7.17 | 4.17 | 4.81 | 12.4 | Cc1cc2c(cc1C)[n+](CC(=O)c1ccccc1)cn2C(c1ccccc1)c1cc2ccccc2oc1=O (stereo not given) |  |  |
| 0.36 | 4.72 | 1.58 | 1.55 | 5.65 | COc1ccc(C(=O)C[n+]2cn(C(c3ccccc3)c3cc4ccccc4oc3=O)c3cc(C)c(C)cc32)cc1.[Br-] (stereo not given) | 6.2 | 22.2 |
| 1.55 | 6.15 | 1.29 | 4.49 | 7.07 | O=C(C[n+]1cn(C(c2ccccc2)c2cc3ccccc3oc2=O)c2ccccc21)c1ccc(C(F)(F)F)cc1 (stereo not given) |  |  |
| 0.2 | 4.19 | 2.29 | 2.45 | 4.89 | Cc1cc2c(cc1C)[n+](CC(=O)c1ccc(Br)cc1)cn2C(c1ccccc1)c1cc2ccccc2oc1=O.[Br-] (stereo not given) |  | 40 |
| 8.03 | 1.91 | 1.66 | 2.07 | 2.14 | Cc1cc2c(cc1C)[n+](CC(=O)c1ccc(-c3ccccc3)cc1)cn2C(c1ccccc1)c1cc2ccccc2oc1=O (stereo not given) |  |  |
| 6.36 | > 20 | 5.1 | 18.6 | > 20 | O=C(C[n+]1cn(C(c2ccccc2)c2cc3ccccc3oc2=O)c2ccccc21)c1ccccc1 (stereo not given) |  |  |
| 4.82 | 8.84 | 1.74 | 7.13 | > 20 | COc1ccc(C(=O)C[n+]2cn(C(c3ccccc3)c3cc4ccccc4oc3=O)c3ccccc32)cc1 (stereo not given) |  |  |
